Seven compounds from ChEMBL document CHEMBL4680081, “Synthesis, photophysical properties and biological evaluation of β-alkylaminoporphyrin for photodynamic therapy” (Bioorg Med Chem, 2016) can be followed below.

The source made the active and inactive calls. No cut-off for these calls is given here.

A short description of series [1]: Emission property of the compound in DMSO assessed as stokes shift by fluorescence spectrophotometric method. Format: physicochemical. The gist of the method:
(§1)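 Fluorescence spectra recorded on a spectrofluorometer with slits of 1 nm for excitation and 1 or 2 nm for emission.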

Series [2] is described as follows: Absorption property of the compound in DMSO assessed as soret band absorption coefficient by UV-visible spectrophotometric method. Type of series: physicochemical. The gist of the method: (§2)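 UV–visible absorption spectra recorded in DMSO at concentrations 1, 2, 4, 6, 8, 10 µM, with the concentration dependence used to follow aggregation.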
Series [3] can be described thus: Absorption property of the compound in DMSO assessed as soret band maximum absorption wavelength by UV-visible spectrophotometric method. Type of series: physicochemical. In short, it runs like this: as §2
Series [4] can be described thus: Absorption property of the compound in DMSO assessed as Q band absorption coefficient by UV-visible spectrophotometric method. Format: physicochemical. The gist of the method: as §2
Series [5] has as its system HeLa. Nature of the series: Phototoxicity against human HeLa cells assessed as reduction in cell viability preincubated for 24 hrs followed by irradiated with 16 J/cm2 of 650 nanometer laser light measured after 24 hrs by MTT assay. As to conditions: light or radiation study. Type of series: functional, cell-based. The gist of the method:
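HeLa cells at 2 × 10^4 cells/well were attached for 24 h and given compound at a range of final concentrations for 24 h in the dark. After two PBS washes, cells were irradiated with a 650 nm Nd:YAG laser (doses 0–16 J/cm²). MTT viability was read 24 h later as % survival normalised to no-drug cells. Triplicate experiments.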
For orientation: Tetrazolium assays rely on reduction of a dye to a coloured formazan, in cell work by metabolically active cells.

A short description of series [6]: Dark toxicity in human HeLa cells assessed as reduction in cell viability after 24 hrs by MTT assay. Format: cell-based. In short, it runs like this:
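HeLa cells in DMEM with 10% FBS (37 °C, 5% CO2) were seeded at 2 × 10^4 cells/well and attached for 24 h. Compound at a range of final concentrations was taken up for 24 h in the dark, cells were washed with PBS and left unirradiated. MTT viability was read 24 h later as % survival normalised to no-drug cells. Triplicate experiments.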

The nature of series [7]: Induction of singlet oxygen generation in DMF solution assessed as singlet oxygen quantum yield irradiated with 650 nanometer laser light by DPBF-based assay. Format: functional.
Series [8] in a line: Emission property of the compound in DMSO assessed as maximum emission wavelength at 4 uM by fluorescence spectrophotometric method. Type of series: physicochemical. In short, it runs like this:
as §1

Series [9] can be described thus: Emission property of the compound in DMSO assessed as maximum excited state emission wavelength at 4 uM by fluorescence spectrophotometric method. Format: physicochemical. The gist of the method:
as §1

Series [10] in a line: Absorption property of the compound in DMSO assessed as Q band maximum absorption wavelength by UV-visible spectrophotometric method. Format: physicochemical. The gist of the method:
as §2

Series [11] is described as follows: Absorption property of the compound in DMSO assessed as soret band wavelength molar absorption coefficient by UV-visible spectrophotometric method. Format: physicochemical. In short, it runs like this:
as §2

A short description of series [12]: Absorption property of the compound in DMSO assessed as Q band wavelength molar absorption coefficient by UV-visible spectrophotometric method. Format: physicochemical. In short, it runs like this:
as §2

Series [13] in a line: Absorption property of the compound in DMSO assessed as Q band molar attenuation coefficient by UV-visible spectrophotometric method. Type of series: physicochemical. In short, it runs like this: as §2
The nature of series [14]: Drug localization in nuclear membrane of human HeLa cells at 5 uM incubated for 4 hrs in dark by Hoechst 33342 staining based confocal fluorescence microscopy. Format: ADME, cell membranes. In short, it runs like this: (§3)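 HeLa cells at 1 × 10^5 cells/mL on poly-L-lysine coverslips for 24 h, then 5 µM drug for 4 h in the dark at 37 °C. Nuclei were stained with Hoechst 33342 for 10 min at 37 °C, and cells fixed in 4% paraformaldehyde at 4 °C for 30 min. Confocal imaging: drug excited at 417 nm, emission 600–700 nm; Hoechst excited at 350 nm, emission 450–500 nm.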

Series [15] can be described thus: Drug localization in cytoplasm of human HeLa cells at 5 uM incubated for 4 hrs in dark by Hoechst 33342 staining based confocal fluorescence microscopy. Type of series: ADME, subcellular. In short, it runs like this: as §3
Series [16] has as its system HeLa. Nature of the series: Photodynamic antitumor activity against human HeLa cells xenografted in BALB/c nude mouse assessed as reduction in tumor volume at 5 mg/kg, iv followed by laser light irradiation at 100 J/cm2.

For orientation: IC50 means the concentration that inhibits the measured activity by half. In the case of `C1=Cc2nc1c(-c1ccccc1)c1ccc([nH]1)c(-c1ccccc1)c1nc(c(-c3ccccc3)c3ccc([nH]3)c2-c2ccccc2)C(N2CCCC2)=C1`, the Activity in series [1] was 1 nm; in series [2] it was 14.53 10^4/M/cm; in series [3], 412 nm; in series [4] it was 0.44 10^4/M/cm; in series [7] it was 0.43; in series [8] it was 665 nm. Further, the Activity in series [9] is 412 nm; in series [10] it was 601 nm; in [11], 528 nm; in series [12], 664 nm; in series [13], 0.25 10^4/M/cm. In the series with HeLa [5], the IC50 was 4.56 µM. Moreover, the IC50 at 24 h in [6] is 172 µM.

On to `COc1ccc(-c2c3nc(c(-c4ccc(OC)cc4)c4ccc([nH]4)c(-c4ccc(OC)cc4)c4nc(c(-c5ccc(OC)cc5)c5ccc2[nH]5)C=C4N2CCCC2)C=C3)cc1`, for which the Activity is 15 nm in [1]; 13.43 10^4/M/cm in [2]; 417 nm in [3]; 0.68 10^4/M/cm in series [4]; 0.56 in series [7]; 683 nm in [8]. For the same compound, the Activity in [9] was 417 nm; in series [10] it was 603 nm; in series [11] it was 535 nm; in series [12], 668 nm; in series [13], 0.54 10^4/M/cm. The Drug uptake entry in series [14] and in series [15] was “Active” in each case. For the same compound, the IC50 with HeLa [5] was 4.38 µM. Further, the 50% inhibitory concentration (IC50) at 24 h in series [6] came out at 387 µM. The result with HeLa [16] was Active.

Consider `Clc1ccc(-c2c3nc(c(-c4ccc(Cl)cc4)c4ccc([nH]4)c(-c4ccc(Cl)cc4)c4nc(c(-c5ccc(Cl)cc5)c5ccc2[nH]5)C=C4N2CCCC2)C=C3)cc1`, for which the Activity is 17 nm in [1]; 14.75 10^4/M/cm in series [2]; 412 nm in series [3]; 0.73 10^4/M/cm in [4]; 0.2 in [7]; 665 nm in series [8]. In addition, the Activity is given as 412 nm in [9]; 594 nm in series [10]; 521 nm in [11]; 648 nm in series [12]; 0.67 10^4/M/cm in [13]. For the same compound, in the series with HeLa [5], the IC50 was 6.43 µM. For the same compound, the IC50 at 24 h in series [6] is 81.6 µM.

On to `Cc1ccc(-c2c3nc(c(-c4ccc(C)cc4)c4ccc([nH]4)c(-c4ccc(C)cc4)c4nc(c(-c5ccc(C)cc5)c5ccc2[nH]5)C=C4N2CCCC2)C=C3)cc1`, for which the Activity is 4 nm in [1]; 16.52 10^4/M/cm in [2]; 414 nm in series [3]; 0.58 10^4/M/cm in series [4]; 0.54 in series [7]; 671 nm in series [8]. The Activity in series [9] is reported as 414 nm; in [10], 602 nm; in series [11] it was 531 nm; in [12], 666 nm; in [13], 0.34 10^4/M/cm. The IC50 in the series on HeLa [5] came out at 5.33 µM. The 50% inhibitory concentration (IC50) at 24 h in series [6] turned out to be 280 µM.

On to `C1=Cc2nc1c(-c1ccccc1)c1ccc([nH]1)c(-c1ccccc1)c1nc(c(-c3ccccc3)c3ccc([nH]3)c2-c2ccccc2)C(N2CCOCC2)=C1`, for which the Activity in series [1] was 13 nm; in [2], 16.08 10^4/M/cm; in series [3], 417 nm; in [4], 0.69 10^4/M/cm; in series [7], 0.25; in [8], 663 nm. In addition, the Activity in series [9] was 417 nm; in series [10] it was 596 nm; in [11], 522 nm; in [12], 650 nm; in series [13], 0.56 10^4/M/cm. Further, the IC50 in the series with HeLa [5] turned out to be 5.06 µM. The concentration for half-maximal inhibition (IC50) at 24 h in [6] is 93.4 µM.

`C1=Cc2nc1c(-c1ccccc1)c1ccc([nH]1)c(-c1ccccc1)c1nc(c(-c3ccccc3)c3ccc([nH]3)c2-c2ccccc2)C(N2CCCCC2)=C1`: the Activity is 19 nm in series [1]; 8.32 10^4/M/cm in [2]; 412 nm in [3]; 0.27 10^4/M/cm in series [4]; 0.19 in series [7]; 669 nm in series [8]. The Activity was 412 nm in [9]; 596 nm in series [10]; 524 nm in series [11]; 650 nm in series [12]; 0.16 10^4/M/cm in series [13]. Also, the concentration for half-maximal inhibition (IC50) in the series with HeLa [5] is 5.56 µM. Further, the half-maximal inhibitory concentration (IC50) at 24 h in [6] came to 110 µM.

With `COC(C)c1c(C)c2cc3nc(cc4[nH]c(cc5nc(cc1[nH]2)C(C)=C5C(C)O)c(C)c4CCC(=O)O)C(CCC(=O)O)=C3C` (centres undefined), the IC50 in the series on HeLa [5] turned out to be 9.46 µM. Further, the half-inhibitory concentration (IC50) at 24 h in [6] is 345 µM. For the same compound, the Activity in [7] came to 0.18.
